Experimental data published in ChEMBL document CHEMBL1127698, “Matrix metalloproteinase inhibitors containing a (carboxyalkyl)amino zinc ligand: modification of the P1 and P2' residues” (J Med Chem, 1994).

Columns and labels:
Interstitial collagenase = target: T1, Interstitial collagenase (Homo sapiens, UniProt P03956); assay: Activity against human collagenase (MMP-1).
T1 sequence (P03956 whole entry): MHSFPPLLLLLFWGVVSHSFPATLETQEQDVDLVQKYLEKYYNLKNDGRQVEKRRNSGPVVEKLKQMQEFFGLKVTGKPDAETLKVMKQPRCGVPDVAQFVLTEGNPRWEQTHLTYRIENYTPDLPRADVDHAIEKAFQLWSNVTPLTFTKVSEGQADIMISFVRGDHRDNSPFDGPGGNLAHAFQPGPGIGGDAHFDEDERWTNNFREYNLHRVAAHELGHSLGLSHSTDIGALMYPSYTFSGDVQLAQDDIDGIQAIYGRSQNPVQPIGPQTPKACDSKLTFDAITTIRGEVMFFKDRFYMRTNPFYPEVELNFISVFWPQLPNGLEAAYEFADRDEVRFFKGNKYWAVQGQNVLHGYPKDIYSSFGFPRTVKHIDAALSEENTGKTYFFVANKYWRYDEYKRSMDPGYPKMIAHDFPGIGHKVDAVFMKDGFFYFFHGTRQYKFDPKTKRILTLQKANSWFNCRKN

Stromelysin-1 = Stromelysin-1 (Homo sapiens, UniProt P08254); assay: Activity against human stromelysin (MMP-3).
How it was run: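 Fluorogenic stromelysin assay: human enzyme 10 nM in pH 7.6 Tris buffer (200 mM NaCl, 5 mM CaCl2, 20 μM ZnSO4, 0.05% Brij 35). Inhibitors ran from 10 000 to 0.057 nM in 3-fold steps. Ki came from % inhibition vs log[inhibitor], with substrate far below Km.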

[1] = target: Matrix metalloproteinase-9 (Homo sapiens, UniProt P14780); assay: Activity against human gelatinase (MMP-9).
How it was run: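 Human gelatinase at 1 nM in pH 7.6 Tris buffer (200 mM NaCl, 5 mM CaCl2, 20 μM ZnSO4, 0.05% Brij 35), with inhibitors at 3-fold dilutions from 10 000 to 0.057 nM. Ki came from % inhibition vs log concentration, with substrate far below Km.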

[2] = Half-life period for the activity is tested at pH 6.8; format: ADME
How it was run: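 Inhibitor at 20 μM in 20 mM sodium phosphate, pH 6.8, held at 30 °C. Aliquots were injected every 3 h over 24 h onto C18 reverse-phase HPLC with a 5–60% acetonitrile gradient containing 0.1% TFA.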

Chain of Matrix metalloproteinase-9 (P14780 whole entry): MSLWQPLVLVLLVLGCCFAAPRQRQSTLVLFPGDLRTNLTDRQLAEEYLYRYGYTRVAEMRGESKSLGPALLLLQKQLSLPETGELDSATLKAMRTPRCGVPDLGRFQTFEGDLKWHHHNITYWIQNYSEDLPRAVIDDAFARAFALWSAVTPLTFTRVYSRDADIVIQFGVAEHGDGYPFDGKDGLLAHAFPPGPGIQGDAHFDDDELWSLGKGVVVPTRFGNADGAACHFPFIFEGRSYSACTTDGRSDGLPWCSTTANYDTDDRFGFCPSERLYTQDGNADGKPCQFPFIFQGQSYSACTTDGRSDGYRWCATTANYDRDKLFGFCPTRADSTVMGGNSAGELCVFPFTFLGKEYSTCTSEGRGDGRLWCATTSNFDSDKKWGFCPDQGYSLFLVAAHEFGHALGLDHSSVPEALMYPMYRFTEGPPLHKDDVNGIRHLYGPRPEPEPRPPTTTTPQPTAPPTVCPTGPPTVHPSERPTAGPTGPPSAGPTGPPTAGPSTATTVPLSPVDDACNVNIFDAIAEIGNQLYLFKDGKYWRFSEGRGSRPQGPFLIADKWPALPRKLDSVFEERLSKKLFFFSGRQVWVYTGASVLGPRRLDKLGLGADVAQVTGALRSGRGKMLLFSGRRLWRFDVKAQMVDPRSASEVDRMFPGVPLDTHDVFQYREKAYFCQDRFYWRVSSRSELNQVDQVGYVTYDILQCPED
Chain of Stromelysin-1 (P08254 whole entry): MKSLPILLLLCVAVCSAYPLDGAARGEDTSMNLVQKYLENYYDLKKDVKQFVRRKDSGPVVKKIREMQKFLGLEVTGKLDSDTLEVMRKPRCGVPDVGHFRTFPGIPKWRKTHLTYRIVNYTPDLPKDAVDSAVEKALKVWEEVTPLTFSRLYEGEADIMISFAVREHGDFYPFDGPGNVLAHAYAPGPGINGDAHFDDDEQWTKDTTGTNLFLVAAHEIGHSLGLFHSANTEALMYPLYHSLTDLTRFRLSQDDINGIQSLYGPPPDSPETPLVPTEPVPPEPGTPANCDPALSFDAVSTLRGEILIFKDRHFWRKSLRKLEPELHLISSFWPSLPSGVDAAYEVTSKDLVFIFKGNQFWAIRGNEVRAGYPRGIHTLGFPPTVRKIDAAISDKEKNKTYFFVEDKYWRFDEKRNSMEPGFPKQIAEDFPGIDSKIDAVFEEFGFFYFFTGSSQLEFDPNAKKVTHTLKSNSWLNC

Structure (SMILES)	IC50 (Interstitial collagenase)	IC50 (Stromelysin-1)	IC50 [1]	half-life [2]
CNC(=O)[C@H](CCCN=C(N)N)NC(=O)[C@H](CC(C)C)N[C@H](CCN1C(=O)c2cc3ccccc3cc2C1=O)C(=O)O	152 nM	481 nM	27 nM	
CNC(=O)[C@H](Cc1ccccc1)NC(=O)[C@H](CC(C)C)N[C@H](CCN1Cc2cc3ccccc3cc2C1=O)C(=O)O	211 nM	7880 nM	63 nM	> 100 h
CNC(=O)[C@H](Cc1ccccc1)NC(=O)[C@H](CC(C)C)N[C@H](CCN1C(=O)c2cccc3c(Br)ccc(c23)C1=O)C(=O)O	190 nM	341 nM	28 nM	
CNC(=O)[C@H](Cc1ccccc1)NC(=O)[C@H](CC(C)C)N[C@H](CCN1C(=O)c2cc3c(cc2C1=O)OCO3)C(=O)O	12 nM		5 nM	15.5 h
CNC(=O)[C@H](Cc1ccccc1)NC(=O)[C@H](CC(C)C)N[C@H](CCN1C(=O)c2cc3ccccc3nc2C1=O)C(=O)O	22 nM	518 nM	7.5 nM	1.7 h
CC(C)C[C@H](N[C@H](CCN1C(=O)c2cc3ccccc3cc2C1=O)C(=O)O)C(=O)NC1CCCc2ccccc21 (stereo not given in full)	108 nM	2470 nM	75 nM	
CC(C)C[C@H](NC(=O)[C@H](CC(C)C)N[C@H](CCN1C(=O)c2cc3ccccc3cc2C1=O)C(=O)O)C(=O)NCCN1CCOCC1	44 nM	121 nM	13 nM	37 h
CNC(=O)[C@H](Cc1ccccc1)NC(=O)[C@H](CC(C)C)N[C@H](CCN1C(=O)c2cc3ccc(OC)cc3cc2C1=O)C(=O)O	36 nM			
CC(C)C[C@H](N[C@H](CCN1C(=O)c2cc3ccccc3cc2C1=O)C(=O)O)C(=O)N(C)Cc1ccccc1	37 nM	1160 nM	57 nM	
CNC(=O)[C@H](Cc1ccccc1)NC(=O)[C@H](CC(C)C)N[C@H](CCNC(=O)c1ccc2ccccc2c1)C(=O)O	488 nM	2340 nM	49 nM	> 100 h
CNC(=O)[C@H](Cc1ccccc1)NC(=O)[C@H](CC(C)C)N[C@H](CCN1C(=O)c2cc3ccccc3cc2C1=O)C(=O)O	20 nM	91 nM	5 nM	29 h
CC(C)C[C@H](N[C@H](CCN1C(=O)c2cc3ccccc3cc2C1=O)C(=O)O)C(=O)N1CCc2ccccc2C1	84 nM	2190 nM	88 nM	
CNC(=O)[C@H](Cc1ccccc1)NC(=O)[C@H](CC(C)C)N[C@H](CCNC(=O)OCc1ccccc1)C(=O)O		3570 nM	580 nM	
CNC(=O)[C@H](Cc1ccccc1)NC(=O)[C@H](CC(C)C)N[C@H](CCn1c(=O)c2cc3c(=O)[nH]c(=O)c3cc2c1=O)C(=O)O	38 nM	2170 nM	4.8 nM	1.7 h
CNC(=O)[C@H](Cc1ccccc1)NC(=O)[C@H](CC(C)C)N[C@H](CCN1C(=O)c2ccccc2C1=O)C(=O)O	81 nM	5970 nM	59 nM	10 h
CNC(=O)C(NC(=O)[C@H](CC(C)C)N[C@H](CCN1C(=O)c2cc3ccccc3cc2C1=O)C(=O)O)c1ccccc1 (stereo not given in full)	19 nM	631 nM	14 nM	
CNC(=O)[C@H](Cc1ccc(O)cc1)NC(=O)[C@H](CC(C)C)N[C@H](CCN1C(=O)c2cc3ccccc3cc2C1=O)C(=O)O	29 nM	72 nM	3.8 nM	
CNC(=O)[C@H](Cc1ccccc1)NC(=O)[C@H](CC(C)C)N[C@H](CCN1C(=O)c2ccc(-c3ccccc3)cc2C1=O)C(=O)O	19 nM	216 nM	4.5 nM	7.8 h
CNC(=O)[C@H](Cc1ccccc1)NC(=O)[C@H](CC(C)C)N[C@H](CCN1C(=O)c2cc3ccccc3c(OC)c2C1=O)C(=O)O	54 nM	1370 nM	7.4 nM	87 h
CCCOc1ccc2c(c1)C(=O)N(CC[C@@H](N[C@@H](CC(C)C)C(=O)N[C@@H](Cc1ccccc1)C(=O)NC)C(=O)O)C2=O	15 nM	427 nM	2.1 nM	10.9 h
CNC(=O)[C@H](Cc1ccccc1)NC(=O)[C@H](CC(C)C)N[C@H](CCN1C(=O)c2cc3cccc(OC)c3cc2C1=O)C(=O)O	36 nM	1400 nM	15 nM	7.2 h
CC(C)C[C@H](N[C@H](CCN1C(=O)c2cc3ccccc3cc2C1=O)C(=O)O)C(=O)N1CCCC1c1cccnc1 (stereo in doubt; 75)	44 nM	960 nM	18 nM	
CC(C)C[C@H](N[C@H](CCN1C(=O)c2cc3ccccc3cc2C1=O)C(=O)O)C(=O)N1CCCC1c1cccnc1 (stereo in doubt; 76)	164 nM	4080 nM	70 nM	

Second part, the molecule after the results:

IC50 (Interstitial collagenase)	IC50 (Stromelysin-1)	IC50 [1]	half-life [2]	Structure (SMILES)
370 nM	> 10000 nM	124 nM		CNC(=O)CNC(=O)[C@H](CC(C)C)N[C@H](CCN1C(=O)c2cc3ccccc3cc2C1=O)C(=O)O
74 nM	4700 nM	76 nM		CC(C)C[C@@H](N[C@H](CCN1C(=O)c2cc3ccccc3cc2C1=O)C(=O)O)C(=O)NC(C)c1ccccc1 (stereo not given in full)
160 nM	> 10000 nM	35 nM		CC(C)C[C@H](N[C@H](CCN1C(=O)c2cc3ccccc3cc2C1=O)C(=O)O)C(=O)NCCc1ccccc1
490 nM	> 10000 nM	706 nM		CNC(=O)[C@H](CC(C)C)N[C@H](CCN1C(=O)c2cc3ccccc3cc2C1=O)C(=O)O
56 nM	178 nM	74 nM		CC(C)C[C@H](N[C@H](CCN1C(=O)c2cc3ccccc3cc2C1=O)C(=O)O)C(=O)NCc1ccc(C(=O)O)cc1
49 nM	1300 nM	11 nM	27 h	CNC(=O)[C@H](CC(C)C)NC(=O)[C@H](CC(C)C)N[C@H](CCN1C(=O)c2cc3ccccc3cc2C1=O)C(=O)O
139 nM	309 nM	36 nM		CC(C)C[C@H](N[C@H](CCN1C(=O)c2cc3ccccc3cc2C1=O)C(=O)O)C(=O)NCc1cccnc1
51 nM	965 nM	12 nM		CC(C)C[C@H](N[C@H](CCN1C(=O)c2cc3ccccc3cc2C1=O)C(=O)O)C(=O)NC(C)c1ccccc1 (stereo not given in full)
54 nM	1890 nM	70 nM		CC(C)C[C@H](N[C@H](CCN1C(=O)c2cc3ccccc3cc2C1=O)C(=O)O)C(=O)N1CCN(C)CC1
	12500 nM	101 nM		CC(C)C[C@H](N[C@H](CCN1C(=O)c2cc3ccccc3cc2C1=O)C(=O)O)C(=O)Nc1ccccc1
41 nM	1480 nM	15 nM		CC(C)C[C@H](N[C@H](CCN1C(=O)c2cc3ccccc3cc2C1=O)C(=O)O)C(=O)NCc1cccc(F)c1
270 nM	2980 nM	30 nM		CC(C)C[C@H](N[C@H](CCN1C(=O)c2cc3ccccc3cc2C1=O)C(=O)O)C(=O)NCc1nnn(C)n1
70 nM	295 nM	6.7 nM		CC(C)C[C@H](N[C@H](CCN1C(=O)c2cc3ccccc3cc2C1=O)C(=O)O)C(=O)NCc1ccc(S(N)(=O)=O)cc1
86 nM	5630 nM	69 nM		CNC(=O)[C@H](C)NC(=O)[C@H](CC(C)C)N[C@H](CCN1C(=O)c2cc3ccccc3cc2C1=O)C(=O)O
86 nM	> 10000 nM	82 nM		CC(C)C[C@H](N[C@H](CCN1C(=O)c2cc3ccccc3cc2C1=O)C(=O)O)C(=O)N(C)C
87 nM	1520 nM	32 nM		CC(C)C[C@H](N[C@H](CCN1C(=O)c2cc3ccccc3cc2C1=O)C(=O)O)C(=O)NCc1ccccc1
